Consider 10 molecules from ChEMBL document CHEMBL5154920, “Ispinesib as an Effective Warhead for the Design of Autophagosome-Tethering Chimeras: Discovery of Potent Degraders of Nicotinamide Phosphoribosyltransferase (NAMPT)” (J Med Chem, 2022).

Each structure is given as a SMILES string. Calls of active or inactive are those of the source. The calls are words filed in the database; no cut-off is given here.

Series [1] can be described thus: Inhibition of kinesin spindle protein (unknown origin). Also noted: species or system Homo sapiens.
Series [2] has as its target T1, Microtubule-associated protein 1 light chain 3 beta (Homo sapiens, UniProt Q9GZQ8). The series can be described thus: Binding affinity to human recombinant LC3B assessed as dissociation constant by isothermal titration calorimetry. Summed up: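 Reverse titration of recombinant LC3B (1500 μM in syringe) into a cell holding 100 μM ligand, in 20 mM HEPES-HCl pH 7.3, 100 mM NaCl, 1% DMSO, at 25 °C. Injections were spaced 120 s apart so the signal returned to baseline. Thermodynamic parameters and KD came from the titration isotherm.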

The subject of series [3] is A2780. The series can be described thus: Cytotoxicity against human A2780 cells. It is filed as functional, cell-based.
A short description of series [4]: Stability of compound in 1640 culture medium measured up to 72 hrs by HPLC analysis. The class given is physicochemical.
Series [5] has as its target T2, LC3/Nicotinamide phosphoribosyltransferase (Homo sapiens) (UniProt P43490+Q9BXW4+Q9GZQ8+Q9H492). The series can be described thus: Autophagosome tethering activity at NAMPT overexpressing human A2780 cells assessed as lysosome-mediated degradation of NAMPT at 0.1 uM incubated for 48 hrs. The class given is cell-based. Summed up:
(§1)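 A2780 cells were exposed to compound for 48 h. The medium was then removed and the cells washed three times with PBS and lysed on ice in RIPA buffer for 30 min. Lysates were centrifuged at 1.2 × 10^5 g, 4 °C, for 15 min. Protein was quantified by BCA and denatured at 100 °C. Blots were blocked in 5% BSA/TBST for 2 h, probed with primary antibody at 4 °C overnight and secondary for 1 h, and NAMPT was read on Odyssey.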

Series [6] has as its system A2780. The series can be described thus: Antiproliferative activity against human A2780 cells overexpressing NAMPT assessed as cell growth inhibition incubated for 72 hrs. The class given is functional, cell-based. The following applies: A2780, 72 h.
Series [7] deals with HCT-116. The series can be described thus: Antiproliferative activity against human HCT-116 cells expressing NAMPT assessed as cell growth inhibition incubated for 72 hrs. The class given is functional, cell-based.
Series [8] deals with MDA-MB-231. The series can be described thus: Antiproliferative activity against human MDA-MB-231 cells overexpressing NAMPT assessed as cell growth inhibition incubated for 72 hrs. It is filed as functional, cell-based.
Series [9] deals with T1, Microtubule-associated protein 1 light chain 3 beta. The series can be described thus: Binding affinity to LC3B (unknown origin) assessed as dissociation constant by surface plasmon resonance analysis.
For series [10], the target named is T2, LC3/Nicotinamide phosphoribosyltransferase (Homo sapiens). The series can be described thus: Autophagosome tethering activity at NAMPT overexpressing human A2780 cells assessed as lysosome-mediated degradation of NAMPT at 3 uM incubated for 48 hrs. It is filed as cell-based. The method in brief: as §1
Series [11] deals with A2780. The series can be described thus: Binding affinity to KSP in human A2780 cell lysate incubated at 51 to 63 degree Celsius for 4 hrs by Western blotting based CETSA method. It is filed as subcellular. Summed up:
(§2)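 CETSA: A2780 cells were seeded at × 107/well and incubated overnight at 37 °C, 5% CO2. Compound was added at the indicated concentration for 4 h. Cells were collected and lysed by three 5-min liquid-nitrogen freeze cycles, then centrifuged at 1.2 × 10^5 g, 4 °C, for 15 min. Supernatants were denatured at 100 °C and protein level was detected by SDS-PAGE.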
A general note: In western blotting, separated proteins are transferred to a membrane and probed.

For series [12], the target named is T3, Nicotinamide phosphoribosyltransferase (Homo sapiens, UniProt P43490). The series can be described thus: Inhibition of NAMPT (unknown origin) measured after 90 mins by measuring fluorescence intensity.
Target sequence in this assay (P43490 whole entry): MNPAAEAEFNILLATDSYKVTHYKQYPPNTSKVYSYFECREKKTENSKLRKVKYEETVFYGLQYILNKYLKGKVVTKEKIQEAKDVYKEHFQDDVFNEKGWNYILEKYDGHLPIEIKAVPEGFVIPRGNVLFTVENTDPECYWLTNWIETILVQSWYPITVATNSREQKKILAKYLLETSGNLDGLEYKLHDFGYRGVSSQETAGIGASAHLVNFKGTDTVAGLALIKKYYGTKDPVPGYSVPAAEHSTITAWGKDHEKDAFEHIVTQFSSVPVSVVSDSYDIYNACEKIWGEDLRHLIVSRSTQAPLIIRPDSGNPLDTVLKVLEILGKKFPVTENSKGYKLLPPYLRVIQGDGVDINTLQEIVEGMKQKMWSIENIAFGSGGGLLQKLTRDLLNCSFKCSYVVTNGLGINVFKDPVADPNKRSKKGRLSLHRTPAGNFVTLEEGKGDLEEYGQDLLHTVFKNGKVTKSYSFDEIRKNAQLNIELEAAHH
Series [13] addresses T3, Nicotinamide phosphoribosyltransferase. The series can be described thus: Binding affinity to NAMPT in human A2780 cell lysate assessed as thermal stability incubated at 51 to 63 degree Celsius for 4 hrs by Western blotting based CETSA method. The class given is subcellular. Summed up: as §2
Target sequence in this assay (P43490 whole entry, looked up): as the sequence (P43490 whole entry) above
Series [14] deals with T1, Microtubule-associated protein 1 light chain 3 beta. The series can be described thus: Binding affinity to human recombinant LC3B assessed as dissociation constant incubated for 30 mins by fluorescence anisotropy assay. Summed up:
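Fluorescence anisotropy used fluorescein-labeled ispinesib as the tracer, diluted to 50 nM in HEPES buffer, final 25 nM. A twofold serial dilution of LC3 protein in HEPES buffer was added. KD was derived from anisotropy. Measurements were done in triplicate and given as mean ± standard deviation.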
On the technique in general: Fluorescence polarisation rises when a labelled molecule tumbles more slowly, as on binding a larger partner.

In series [15] the test system is HeLa. The series can be described thus: Drug localization in human HeLa cells by measuring colocalization with lysosome probe treated for 2 hrs by confocal microscopy. The class given is functional, cell-based. Summed up: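 HeLa cells were treated with the green fluorescent probe for 2 h, then stained with a red lysosome probe for another 1.5 h. Colocalization was imaged by confocal microscopy.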

Broadly, the IC50 is the point on the concentration scale where inhibition reaches its midpoint. The Kd is a measure of binding affinity in units of concentration. As to `Cc1ccc(C(=O)N(CCCN)[C@H](c2nc3cc(Cl)ccc3c(=O)n2Cc2ccccc2)C(C)C)cc1`, the IC50 in series [1] was determined as 0.0005 µM. For the same molecule, the Kd in series [2] was determined as 11.8 µM. The outcome in [3] was Active.

Regarding `Cc1ccc(C(=O)N(CCCNC(=O)CCCCCCCCN2CCN(S(=O)(=O)c3ccc(NC(=S)NCc4cccnc4)cc3)CC2)[C@@H](c2nc3cc(Cl)ccc3c(=O)n2Cc2ccccc2)C(C)C)cc1`, the Stability result in [4] is “Stable”. In addition, the results for the Activity in series [5] and in series [10] were 90% and 91%, respectively. Further, the IC50 in [6] was 0.046 µM; in [12], 0.023 µM. Moreover, the outcome in series [7], in series [8], in [11] and in series [13] was Active. Besides, the Kd in series [9] came out at 0.933 µM.

In the case of `Cc1ccc(C(=O)N(CCCNC(=O)CCCCCCN2CCN(S(=O)(=O)c3ccc(NC(=S)NCc4cccnc4)cc3)CC2)[C@@H](c2nc3cc(Cl)ccc3c(=O)n2Cc2ccccc2)C(C)C)cc1`, the figures for the Activity in [5] and in series [10] were 9% and 86%, respectively. Besides, the IC50 in [12] worked out at 0.015 µM.

As to `Cc1ccc(C(=O)N(CCCNC(=O)CCCCCCCCCCN2CCN(S(=O)(=O)c3ccc(NC(=S)NCc4cccnc4)cc3)CC2)[C@@H](c2nc3cc(Cl)ccc3c(=O)n2Cc2ccccc2)C(C)C)cc1`, the values for the Activity in series [5] and in [10] were 33% and 93%, respectively. Further, inhibition in series [12] was half-maximal at 0.013 µM (IC50).

On to `Cc1ccc(C(=O)N(CCCNC(=O)CCCCCCCCCN2CCN(S(=O)(=O)c3ccc(NC(=S)NCc4cccnc4)cc3)CC2)[C@@H](c2nc3cc(Cl)ccc3c(=O)n2Cc2ccccc2)C(C)C)cc1`, for which the Activity came to 85% in [5] and 92% in series [10]. The molecule also came in with an IC50 in series [12] of 0.034 µM.

Regarding `Cc1ccc(C(=O)N(CCCNC(=O)CCOCCN2CCN(S(=O)(=O)c3ccc(NC(=S)NCc4cccnc4)cc3)CC2)[C@@H](c2nc3cc(Cl)ccc3c(=O)n2Cc2ccccc2)C(C)C)cc1`, the Activity in series [5] amounted to 1%; in series [10] it was 86%. The same molecule displayed an IC50 in series [12] of 0.01 µM.

As to `Cc1ccc(C(=O)N(CCCNC(=S)Nc2ccc3c(c2)C(=O)OC32c3ccc(O)cc3Oc3cc(O)ccc32)[C@@H](c2nc3cc(Cl)ccc3c(=O)n2Cc2ccccc2)C(C)C)cc1`, in series [14], the Kd came out at 0.175 µM. The result in series [15] was Active.

Consider `O=S(=O)(c1ccc(NC(=S)NCc2cccnc2)cc1)N1CCNCC1`, for which the IC50 in [6] worked out at 0.49 µM.

With `Cc1ccc(C(=O)N(CCCNC(=O)CCCCCCCN2CCN(S(=O)(=O)c3ccc(NC(=S)NCc4cccnc4)cc3)CC2)[C@@H](c2nc3cc(Cl)ccc3c(=O)n2Cc2ccccc2)C(C)C)cc1`, the Activity in series [5] was determined as 1%; in [10], 83%. Besides, the IC50 in series [12] is 0.019 µM.

In the case of `Cc1ccc(C(=O)N(CCCNC(=O)CCOCCOCCOCCN2CCN(S(=O)(=O)c3ccc(NC(=S)NCc4cccnc4)cc3)CC2)[C@@H](c2nc3cc(Cl)ccc3c(=O)n2Cc2ccccc2)C(C)C)cc1`, the Activity in [5] stood at 76%; in series [10], 91%. Besides, in series [12], inhibition was half-maximal at 0.01 µM (IC50).
